Experimental data: ChEMBL document CHEMBL2385063, “Identification of 2-(2-(1-naphthoyl)-8-fluoro-3,4-dihydro-1H-pyrido[4,3-b]indol-5(2H)-yl)acetic acid (setipiprant/ACT-129968), a potent, selective, and orally bioavailable chemoattractant receptor-homologous molecule expressed on Th2 cells (CRTH2) antagonist” (J Med Chem, 2013)

These molecules were tested against T1, Thromboxane A2 receptor (Homo sapiens, UniProt P21731) (assay: Antagonist activity at human prostanoid TP2 receptor expressed in HEK293 cells assessed as inhibition of calcium flux after 30 to 40 mins by FLIPR assay).
T1 sequence (P21731 whole entry): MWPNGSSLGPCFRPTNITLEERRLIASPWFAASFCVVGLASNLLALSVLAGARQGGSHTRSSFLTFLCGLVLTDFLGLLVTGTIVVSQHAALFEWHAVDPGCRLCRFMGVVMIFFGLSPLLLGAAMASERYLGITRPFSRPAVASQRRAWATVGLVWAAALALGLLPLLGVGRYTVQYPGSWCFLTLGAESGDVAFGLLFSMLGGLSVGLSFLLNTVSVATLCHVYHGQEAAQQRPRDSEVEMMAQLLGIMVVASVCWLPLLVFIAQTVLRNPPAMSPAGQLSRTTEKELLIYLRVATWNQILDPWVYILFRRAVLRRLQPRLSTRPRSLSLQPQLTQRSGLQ
Type: functional, cell-based

IC50 [µM] | SMILES
> 25 | O=C(O)Cn1c2c(c3ccccc31)CN(C(=O)c1cccc(Cl)c1)CC2
> 25 | O=C(O)Cn1c2c(c3cc(F)ccc31)CN(C(=O)Cc1c[nH]c3ccccc13)CC2
> 25 | CC(C)c1ccc2c(c1)c1c(n2CC(=O)O)CCN(C(=O)c2ccccc2)C1
> 25 | CCc1ccc(-c2ccc(C(=O)N3CCc4c(c5cccc(Cl)c5n4CC(=O)O)C3)cc2)cc1

The molecules below were run against T2, Prostaglandin E2 receptor EP4 subtype (Homo sapiens, UniProt P35408) (assay: Inhibition of beta-arrestin binding to recombinant human prostanoid EP4 receptor expressed in HEK293 cell membranes by beta-lactamase complementation assay).
T2 sequence (P35408 whole entry): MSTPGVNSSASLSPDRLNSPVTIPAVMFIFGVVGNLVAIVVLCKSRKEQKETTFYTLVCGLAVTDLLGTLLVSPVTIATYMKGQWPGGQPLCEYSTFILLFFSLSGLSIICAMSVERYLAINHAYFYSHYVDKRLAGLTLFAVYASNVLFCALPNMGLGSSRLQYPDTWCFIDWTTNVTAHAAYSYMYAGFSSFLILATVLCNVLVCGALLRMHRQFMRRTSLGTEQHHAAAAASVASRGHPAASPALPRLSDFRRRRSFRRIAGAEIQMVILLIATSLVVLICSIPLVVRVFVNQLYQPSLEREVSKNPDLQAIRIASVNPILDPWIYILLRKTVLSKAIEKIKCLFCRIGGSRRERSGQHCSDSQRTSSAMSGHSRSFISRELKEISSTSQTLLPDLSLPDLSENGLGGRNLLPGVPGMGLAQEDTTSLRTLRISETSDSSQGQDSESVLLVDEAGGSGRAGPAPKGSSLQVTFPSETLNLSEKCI

IC50 [µM] | SMILES
> 10 | O=C(O)Cn1c2c(c3ccccc31)CN(C(=O)c1cccc(Cl)c1)CC2
> 10 | O=C(O)Cn1c2c(c3cc(F)ccc31)CN(C(=O)Cc1c[nH]c3ccccc13)CC2
> 10 | CCc1ccc(-c2ccc(C(=O)N3CCc4c(c5cccc(Cl)c5n4CC(=O)O)C3)cc2)cc1

The molecules below were run against Prostaglandin E2 receptor EP2 subtype (Homo sapiens, UniProt P43116) (assay: Inhibition of beta-arrestin binding to recombinant human prostanoid EP2 receptor expressed in HEK293 cell membranes by beta-lactamase complementation assay).
Sequence of Prostaglandin E2 receptor EP2 subtype (P43116 whole entry): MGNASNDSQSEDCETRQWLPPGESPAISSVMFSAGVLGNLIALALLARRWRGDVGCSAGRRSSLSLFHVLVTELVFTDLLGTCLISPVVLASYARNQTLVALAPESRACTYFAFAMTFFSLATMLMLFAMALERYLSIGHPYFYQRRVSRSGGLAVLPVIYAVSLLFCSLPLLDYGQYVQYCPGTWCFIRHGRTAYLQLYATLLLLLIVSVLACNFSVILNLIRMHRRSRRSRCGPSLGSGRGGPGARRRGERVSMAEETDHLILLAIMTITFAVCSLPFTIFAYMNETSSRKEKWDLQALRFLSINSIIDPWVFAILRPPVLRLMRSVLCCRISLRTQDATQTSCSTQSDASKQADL

IC50 [µM] | SMILES
> 10 | O=C(O)Cn1c2c(c3ccccc31)CN(C(=O)c1cccc(Cl)c1)CC2
> 10 | O=C(O)Cn1c2c(c3cc(F)ccc31)CN(C(=O)Cc1c[nH]c3ccccc13)CC2
> 10 | CCc1ccc(-c2ccc(C(=O)N3CCc4c(c5cccc(Cl)c5n4CC(=O)O)C3)cc2)cc1

The molecules below were run against T2, Prostaglandin E2 receptor EP4 subtype (assay: Displacement of [3H]PGE2 from recombinant human prostanoid EP4 receptor expressed in HEK293 cell membranes after 90 mins by scintillation counting analysis).

IC50 [µM] | SMILES
> 10 | O=C(O)Cn1c2c(c3ccccc31)CN(C(=O)c1cccc(Cl)c1)CC2
> 10 | O=C(O)Cn1c2c(c3cc(F)ccc31)CN(C(=O)Cc1c[nH]c3ccccc13)CC2
> 10 | CC(C)c1ccc2c(c1)c1c(n2CC(=O)O)CCN(C(=O)c2ccccc2)C1
> 10 | CCc1ccc(-c2ccc(C(=O)N3CCc4c(c5cccc(Cl)c5n4CC(=O)O)C3)cc2)cc1

Organism: Homo sapiens
Test: Selectivity factor, ratio of IC50 for recombinant human prostanoid DP1 receptor to IC50 for recombinant human CRTH2 receptor
Method in brief: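 hDP₁ IC₅₀ came from competitive [³H]PGD₂ binding on CHO cells stably overexpressing recombinant hDP₁. hCRTh2 IC₅₀ came from [³H]PGD₂ (2.5 nM) displacement on membranes of HEK-293 cells stably expressing hCRTh2, incubated 90 min at room temperature, filtered and counted. f_Sel = IC₅₀(hDP₁)/IC₅₀(hCRTh2).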

SMILES | Ratio IC50
O=C(O)Cn1c2c(c3ccccc31)CN(C(=O)c1ccccc1)CC2 | > 580
CCc1ccc(-c2ccc(C(=O)N3CCc4c(c5cccc(Cl)c5n4CC(=O)O)C3)cc2)cc1 | 5.2

The remaining lines, values ahead:

Ratio IC50 | SMILES
> 1000 | O=C(O)Cn1c2c(c3ccccc31)CN(C(=O)c1cccc(Cl)c1)CC2
> 2000 | O=C(O)Cn1c2c(c3cc(F)ccc31)CN(C(=O)Cc1c[nH]c3ccccc13)CC2

The molecules below were run against T3, Prostaglandin D2 receptor 2 (Homo sapiens, UniProt Q9Y5Y4) (assay: Displacement of [3H]PGD2 from recombinant human CRTH2 receptor expressed in HEK293 cell membranes after 90 mins by scintillation counting analysis in presence of human serum albumin).
T3 sequence (Q9Y5Y4 whole entry): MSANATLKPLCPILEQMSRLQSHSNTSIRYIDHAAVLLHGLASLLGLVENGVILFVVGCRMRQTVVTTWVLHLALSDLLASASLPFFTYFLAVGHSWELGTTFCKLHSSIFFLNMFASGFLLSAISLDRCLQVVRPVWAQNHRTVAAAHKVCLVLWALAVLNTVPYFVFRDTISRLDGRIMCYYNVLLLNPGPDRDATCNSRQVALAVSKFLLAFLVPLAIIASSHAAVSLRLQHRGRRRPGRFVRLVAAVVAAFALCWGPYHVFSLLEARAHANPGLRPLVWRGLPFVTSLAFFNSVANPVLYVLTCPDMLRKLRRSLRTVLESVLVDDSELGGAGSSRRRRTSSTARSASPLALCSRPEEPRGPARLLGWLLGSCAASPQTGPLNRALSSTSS
Method in brief: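 Same hCRTH2 HEK293 membrane [3H]PGD2 (2.5 nM) displacement, 90 min at room temperature, with 0.5% human serum albumin added to the assay buffer; scintillation counting.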

IC50 [µM] | SMILES
0.03 | O=C(O)Cn1c2c(c3ccccc31)CN(C(=O)c1cccc(Cl)c1)CC2
0.035 | O=C(O)Cn1c2c(c3cc(F)ccc31)CN(C(=O)Cc1c[nH]c3ccccc13)CC2
0.09 | CCc1ccc(-c2ccc(C(=O)N3CCc4c(c5cccc(Cl)c5n4CC(=O)O)C3)cc2)cc1

The molecules below were run against T3, Prostaglandin D2 receptor 2 (assay: Displacement of [3H]PGD2 from recombinant human CRTH2 receptor expressed in HEK293 cell membranes after 90 mins by scintillation counting analysis).
Method in brief: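 Membranes from HEK293 cells expressing hCRTH2 (80 μg protein/well) in Tris pH 7.4 buffer with NaCl, EDTA, 0.1% BSA were incubated with 2.5 nM [3H]PGD2 for 90 min at room temperature. Nonspecific binding was defined with 10 μM PGD2. Samples were filtered on PEI-soaked GF/C and read by scintillation counting.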

IC50 [µM] | SMILES
0.01 | O=C(O)Cn1c2c(c3ccccc31)CN(C(=O)c1cccc(Cl)c1)CC2
0.005 | O=C(O)Cn1c2c(c3cc(F)ccc31)CN(C(=O)Cc1c[nH]c3ccccc13)CC2
0.042 | CC(C)c1ccc2c(c1)c1c(n2CC(=O)O)CCN(C(=O)c2ccccc2)C1
0.023 | CCc1ccc(-c2ccc(C(=O)N3CCc4c(c5cccc(Cl)c5n4CC(=O)O)C3)cc2)cc1

The molecules below were run against T4, Prostaglandin G/H synthase 1 (Ovis aries) (UniProt P05979) (assay: […] at ovine COX-1 at 10 uM relative to control).
T4 sequence (whole entry): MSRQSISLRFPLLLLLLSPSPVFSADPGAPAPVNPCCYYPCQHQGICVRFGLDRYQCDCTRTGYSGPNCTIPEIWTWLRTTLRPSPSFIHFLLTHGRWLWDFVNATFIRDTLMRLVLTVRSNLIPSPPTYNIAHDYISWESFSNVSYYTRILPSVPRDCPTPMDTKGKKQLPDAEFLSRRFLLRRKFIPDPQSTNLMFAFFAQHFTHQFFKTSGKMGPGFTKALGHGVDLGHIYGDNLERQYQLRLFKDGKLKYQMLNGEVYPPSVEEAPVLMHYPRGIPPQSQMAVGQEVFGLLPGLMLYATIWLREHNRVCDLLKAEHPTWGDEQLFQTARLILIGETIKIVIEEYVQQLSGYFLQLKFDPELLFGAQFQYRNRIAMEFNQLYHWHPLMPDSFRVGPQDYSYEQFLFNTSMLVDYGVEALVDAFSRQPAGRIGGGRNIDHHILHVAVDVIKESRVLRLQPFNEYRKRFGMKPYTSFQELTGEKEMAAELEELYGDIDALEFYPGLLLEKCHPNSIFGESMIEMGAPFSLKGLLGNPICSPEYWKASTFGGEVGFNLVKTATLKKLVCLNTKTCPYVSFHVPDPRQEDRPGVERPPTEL
Set-up: scale not given: the % may be the effect or the level left
Method in brief: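 Ovine COX-1 activity measured with a commercial kit, following the manufacturer's protocol. Compounds were tested in duplicate at 10 μM final concentration. Activity is expressed as inhibition relative to control.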

SMILES | Activity [%]
O=C(O)Cn1c2c(c3ccccc31)CN(C(=O)c1ccccc1)CC2 | < 30
CCc1ccc(-c2ccc(C(=O)N3CCc4c(c5cccc(Cl)c5n4CC(=O)O)C3)cc2)cc1 | < 30

Further lines, results first:

Activity [%] | SMILES
< 30 | O=C(O)Cn1c2c(c3ccccc31)CN(C(=O)c1cccc(Cl)c1)CC2
< 30 | O=C(O)Cn1c2c(c3cc(F)ccc31)CN(C(=O)Cc1c[nH]c3ccccc13)CC2
< 30 | CC(C)c1ccc2c(c1)c1c(n2CC(=O)O)CCN(C(=O)c2ccccc2)C1

What follows are molecules tested against T5, Prostaglandin D2 receptor (Homo sapiens, UniProt Q13258) (assay: Displacement of [3H]PGD2 from recombinant human prostanoid DP1 receptor expressed in CHO cells after 90 mins by scintillation counting analysis).
T5 sequence (Q13258 whole entry): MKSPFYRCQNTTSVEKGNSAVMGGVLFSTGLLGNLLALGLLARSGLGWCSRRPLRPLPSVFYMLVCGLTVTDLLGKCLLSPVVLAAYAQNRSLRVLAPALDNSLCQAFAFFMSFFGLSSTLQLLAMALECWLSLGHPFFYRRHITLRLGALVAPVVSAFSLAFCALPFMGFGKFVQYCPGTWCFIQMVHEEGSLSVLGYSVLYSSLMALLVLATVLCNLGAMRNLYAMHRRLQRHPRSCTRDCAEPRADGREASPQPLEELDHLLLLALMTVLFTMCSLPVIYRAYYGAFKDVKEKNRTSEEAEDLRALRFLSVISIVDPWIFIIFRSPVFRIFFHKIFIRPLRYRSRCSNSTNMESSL
Type: cell-based
Method in brief: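 Competitive binding with CHO cells stably expressing high levels of recombinant hDP1, using [3H]PGD2 as ligand; IC50 reported.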

IC50 [µM] | SMILES
> 10 | O=C(O)Cn1c2c(c3ccccc31)CN(C(=O)c1cccc(Cl)c1)CC2
> 10 | O=C(O)Cn1c2c(c3cc(F)ccc31)CN(C(=O)Cc1c[nH]c3ccccc13)CC2
0.12 | CCc1ccc(-c2ccc(C(=O)N3CCc4c(c5cccc(Cl)c5n4CC(=O)O)C3)cc2)cc1
